Data set [1] addresses Macrophage-stimulating protein receptor (Homo sapiens, UniProt Q04912). Kind of data set: Inhibition of Ron (unknown origin) using poly (Glu, Tyr)4:1 as substrate in presence of ATP measured after 30 mins by HTRF assay. Put shortly:
(§1)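 Kinase inhibition measured by homogeneous time-resolved fluorescence (HTRF) across a panel of Ron, ALK and other tyrosine kinases, with IC50 as the read-out.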
(In TR-FRET formats the signal depends on donor and acceptor labels being close together.)

The next data set relates to MKN-45. Kind of data set: Cytotoxicity against human MKN-45 cells assessed as inhibition of cell proliferation measured after 72 hrs by MTT assay. It counts as functional, cell-based. Conditions: MKN-45, 72 h. (In general: Formazan colour is commonly taken as a measure of viable cells.)
Data set [2] can be described thus: Toxicity in Balb/c mouse assessed as body weight at 100 to 200 mg/kg, ip measured after 15 days. It counts as organism-based. Conditions: in vivo, 360 h, dose 100-200 mg/kg, time 15 day. Put shortly: (§2)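 Acute toxicity in 8-week-old male BALB/c mice, randomized into groups of n = 10. Single intraperitoneal dose on day 0 of vehicle or 100, 200, 300 or 400 mg/kg, plus an untreated control group. Mice watched for 15 days for deaths, abnormalities, anaphylactic or allergic reactions and body weight loss.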

The test system of a further data set is A549. Put plainly: Induction of apoptosis in human A549 cells assessed as early apoptosis measured after 12 hrs by Annexin V-FITC/ Propidium iodide stain based flow cytometry assay. It counts as functional, cell-based. The following applies: dose 0.25-1 µM. Put shortly: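 Cells double-stained with FITC-annexin V and propidium iodide, then flow cytometry gave the percentages of early and late apoptotic cells.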
(In general: Flow cytometry measures light scatter and fluorescence of single cells or particles in a stream.)

Data set [3] can be described thus: Clearance in Balb/c mouse at 8 mg/kg, po measured after 24 hrs by LC/MS/MS analysis. It counts as ADME, organism-based. Conditions: in vivo. The method, boiled down: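 Clearance from the plasma profile of BALB/c mice after a single oral dose of 8 mg/kg.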
Data set [4] addresses Platelet-derived growth factor receptor beta (Homo sapiens, UniProt P09619). Kind of data set: Inhibition of PDGFR beta (unknown origin) using poly (Glu, Tyr)4:1 as substrate in presence of ATP measured after 30 mins by HTRF assay. Put shortly:
as §1

Data set [5] has as its target Hepatocyte growth factor receptor (Homo sapiens, UniProt P08581). Kind of data set: Inhibition of c-MET (unknown origin) using poly (Glu, Tyr)4:1 as substrate in presence of ATP measured after 30 mins by HTRF assay.
In data set [6] the target is Mast/stem cell growth factor receptor Kit (Homo sapiens, UniProt P10721). Put plainly: Inhibition of c-Kit (unknown origin) using poly (Glu, Tyr)4:1 as substrate in presence of ATP measured after 30 mins by HTRF assay. The method, boiled down:
as §1

The subject of another data set is MDA-MB-231. Kind of data set: Cytotoxicity against human MDA-MB-231 cells assessed as inhibition of cell proliferation measured after 72 hrs by MTT assay. It counts as functional, cell-based. Conditions: MDA-MB-231, 72 h.
Data set [7] deals with ALK tyrosine kinase receptor (Homo sapiens, UniProt Q9UM73). Put plainly: Inhibition of ALK (unknown origin) using poly (Glu, Tyr)4:1 as substrate in presence of ATP measured after 30 mins by HTRF assay. Put shortly: as §1
A short description of data set [8]: Selectivity index, ratio of IC50 for human HUVEC cells assessed as inhibition of cell proliferation to IC50 of HT-29 cells assessed as inhibition of cell proliferation. In kind it is toxicity. Conditions: HUVEC cells versus HT-29 cells, read-out: Selectivity Index.
Data set [9] can be described thus: Cmax in Balb/c mouse at 8 mg/kg, po measured after 24 hrs by LC/MS/MS analysis. It counts as ADME, organism-based. On the set-up: route oral, time 24 hrs, dose 8 mg/kg. The following applies: in vivo. The method, boiled down:
(§3)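 BALB/c mice dosed once orally at 8 mg/kg or intravenously at 2 mg/kg. Plasma concentration followed over time, and Cmax, Tmax, AUC0-∞, elimination half-life, clearance and oral bioavailability were derived from it.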

Data set [10] deals with T1, Receptor-type tyrosine-protein kinase FLT3 (Homo sapiens, UniProt P36888).
T1 sequence (P36888 whole entry): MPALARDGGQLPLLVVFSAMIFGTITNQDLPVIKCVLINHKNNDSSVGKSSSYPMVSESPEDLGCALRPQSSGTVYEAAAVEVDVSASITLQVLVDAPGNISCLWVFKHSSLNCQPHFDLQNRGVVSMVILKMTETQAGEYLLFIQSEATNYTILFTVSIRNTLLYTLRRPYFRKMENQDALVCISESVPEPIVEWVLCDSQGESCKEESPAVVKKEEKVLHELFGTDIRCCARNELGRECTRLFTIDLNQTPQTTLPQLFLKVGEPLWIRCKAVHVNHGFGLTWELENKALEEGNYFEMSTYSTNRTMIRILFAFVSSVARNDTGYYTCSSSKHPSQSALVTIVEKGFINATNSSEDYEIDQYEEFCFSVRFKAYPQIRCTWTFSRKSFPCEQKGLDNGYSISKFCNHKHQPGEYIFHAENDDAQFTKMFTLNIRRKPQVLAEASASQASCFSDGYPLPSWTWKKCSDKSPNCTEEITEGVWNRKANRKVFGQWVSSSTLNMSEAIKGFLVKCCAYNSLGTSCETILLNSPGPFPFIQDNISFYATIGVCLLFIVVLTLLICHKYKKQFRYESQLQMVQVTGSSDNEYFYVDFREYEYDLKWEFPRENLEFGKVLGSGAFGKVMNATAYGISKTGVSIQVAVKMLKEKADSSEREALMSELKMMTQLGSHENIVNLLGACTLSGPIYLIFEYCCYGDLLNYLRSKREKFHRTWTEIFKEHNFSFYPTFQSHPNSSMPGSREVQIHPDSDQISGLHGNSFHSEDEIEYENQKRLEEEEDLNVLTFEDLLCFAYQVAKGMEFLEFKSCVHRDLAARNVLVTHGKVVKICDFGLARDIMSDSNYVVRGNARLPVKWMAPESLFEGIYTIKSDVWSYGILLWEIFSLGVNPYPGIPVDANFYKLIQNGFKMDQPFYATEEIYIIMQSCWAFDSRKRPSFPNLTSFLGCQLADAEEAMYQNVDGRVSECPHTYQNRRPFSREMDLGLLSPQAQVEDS
Put plainly: Inhibition of FLT-3 (unknown origin) using poly (Glu, Tyr)4:1 as substrate in presence of ATP measured after 30 mins by HTRF assay.

Data set [11] can be described thus: Toxicity in Balb/c mouse assessed as no abnormality at 100 to 200 mg/kg, ip measured after 15 days. It counts as organism-based. The following applies: in vivo, 360 h, dose 100-200 mg/kg, time 15 day. The method, boiled down:
as §2

Data set [12] in a line: Toxicity in Balb/c mouse assessed as survival rate at 300 mg/kg, ip measured after 15 days. Conditions: in vivo, time 15 day. It counts as organism-based. Put shortly:
(§4)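 Acute toxicity: 8-week-old male BALB/c mice, randomized in groups of n = 10, given a single intraperitoneal injection on day zero (vehicle only, 100, 200, 300 or 400 mg/kg). A further untreated group served as normal control. Survival on day 15 was reported as a percentage.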

Data set [13] can be described thus: Oral bioavailability in Balb/c mouse at 8 mg/kg measured after 24 hrs by LC/MS/MS analysis. It counts as ADME, organism-based. Conditions: in vivo. The method, boiled down: as §3
Data set [14] is described as follows: Toxicity in Balb/c mouse assessed as survival rate at 100 mg/kg, ip measured after 15 days. It counts as organism-based. Conditions: in vivo, time 15 day. Put shortly: as §4
Data set [15] can be described thus: Half life in Balb/c mouse at 8 mg/kg, po measured after 24 hrs by LC/MS/MS analysis. Conditions: in vivo. In kind it is ADME, organism-based. Put shortly: as §3
The nature of data set [16]: Tmax in Balb/c mouse at 8 mg/kg, po measured after 24 hrs by LC/MS/MS analysis. In kind it is ADME, organism-based. The following applies: in vivo. The method, boiled down:
as §3

As usually defined, the IC50 is the concentration that inhibits the measured activity by half. What is called CL/F is clearance divided by bioavailability, as obtained after extravascular dosing. Usually Cmax stands for the highest concentration seen after dosing. As a reminder, the bioavailability is dose-corrected exposure relative to a reference, in per cent. One may read the half-life as the time in which the quantity being followed falls by half. Low readings indicate fast loss, high ones slow loss. The Tmax is the time from dosing to the highest level.

Macrophage-stimulating protein receptor, sequence (Q04912 25-304 limits assumed): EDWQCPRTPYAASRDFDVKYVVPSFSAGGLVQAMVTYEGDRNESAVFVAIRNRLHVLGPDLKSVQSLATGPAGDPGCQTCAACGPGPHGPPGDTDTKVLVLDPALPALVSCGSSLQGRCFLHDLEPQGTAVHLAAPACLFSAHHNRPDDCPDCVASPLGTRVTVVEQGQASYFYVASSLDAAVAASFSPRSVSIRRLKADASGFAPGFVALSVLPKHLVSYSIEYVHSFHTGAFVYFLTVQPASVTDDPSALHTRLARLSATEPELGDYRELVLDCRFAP
Macrophage-stimulating protein receptor, sequence (Q04912 310-1400 limits assumed): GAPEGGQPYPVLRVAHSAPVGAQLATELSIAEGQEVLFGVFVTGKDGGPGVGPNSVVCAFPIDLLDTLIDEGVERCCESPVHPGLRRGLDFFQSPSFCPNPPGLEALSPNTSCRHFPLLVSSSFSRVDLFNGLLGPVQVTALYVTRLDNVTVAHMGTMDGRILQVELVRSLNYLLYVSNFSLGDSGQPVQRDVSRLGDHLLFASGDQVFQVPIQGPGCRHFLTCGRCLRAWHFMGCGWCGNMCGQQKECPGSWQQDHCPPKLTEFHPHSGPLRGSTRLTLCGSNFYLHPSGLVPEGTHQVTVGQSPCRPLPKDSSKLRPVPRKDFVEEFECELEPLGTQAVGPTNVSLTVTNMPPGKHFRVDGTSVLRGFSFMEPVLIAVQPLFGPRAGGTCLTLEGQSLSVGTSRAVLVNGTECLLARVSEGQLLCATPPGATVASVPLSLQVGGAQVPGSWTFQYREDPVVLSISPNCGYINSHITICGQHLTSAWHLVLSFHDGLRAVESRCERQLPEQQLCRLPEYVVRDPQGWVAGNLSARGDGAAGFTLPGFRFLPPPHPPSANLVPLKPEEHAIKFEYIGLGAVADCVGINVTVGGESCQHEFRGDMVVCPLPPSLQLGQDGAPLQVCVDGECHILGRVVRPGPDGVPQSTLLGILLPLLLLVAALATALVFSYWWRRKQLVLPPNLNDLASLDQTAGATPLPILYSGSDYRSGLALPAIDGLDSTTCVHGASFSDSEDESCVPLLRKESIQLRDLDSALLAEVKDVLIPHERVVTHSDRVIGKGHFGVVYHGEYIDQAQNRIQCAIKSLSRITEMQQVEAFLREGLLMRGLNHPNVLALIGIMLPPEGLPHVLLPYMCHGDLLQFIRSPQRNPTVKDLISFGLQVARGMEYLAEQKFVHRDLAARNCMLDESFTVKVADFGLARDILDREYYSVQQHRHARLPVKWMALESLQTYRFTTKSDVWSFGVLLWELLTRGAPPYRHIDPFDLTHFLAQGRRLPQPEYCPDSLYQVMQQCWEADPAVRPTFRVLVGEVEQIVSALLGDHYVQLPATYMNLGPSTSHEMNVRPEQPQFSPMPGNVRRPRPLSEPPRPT
Hepatocyte growth factor receptor, sequence (P08581 whole entry): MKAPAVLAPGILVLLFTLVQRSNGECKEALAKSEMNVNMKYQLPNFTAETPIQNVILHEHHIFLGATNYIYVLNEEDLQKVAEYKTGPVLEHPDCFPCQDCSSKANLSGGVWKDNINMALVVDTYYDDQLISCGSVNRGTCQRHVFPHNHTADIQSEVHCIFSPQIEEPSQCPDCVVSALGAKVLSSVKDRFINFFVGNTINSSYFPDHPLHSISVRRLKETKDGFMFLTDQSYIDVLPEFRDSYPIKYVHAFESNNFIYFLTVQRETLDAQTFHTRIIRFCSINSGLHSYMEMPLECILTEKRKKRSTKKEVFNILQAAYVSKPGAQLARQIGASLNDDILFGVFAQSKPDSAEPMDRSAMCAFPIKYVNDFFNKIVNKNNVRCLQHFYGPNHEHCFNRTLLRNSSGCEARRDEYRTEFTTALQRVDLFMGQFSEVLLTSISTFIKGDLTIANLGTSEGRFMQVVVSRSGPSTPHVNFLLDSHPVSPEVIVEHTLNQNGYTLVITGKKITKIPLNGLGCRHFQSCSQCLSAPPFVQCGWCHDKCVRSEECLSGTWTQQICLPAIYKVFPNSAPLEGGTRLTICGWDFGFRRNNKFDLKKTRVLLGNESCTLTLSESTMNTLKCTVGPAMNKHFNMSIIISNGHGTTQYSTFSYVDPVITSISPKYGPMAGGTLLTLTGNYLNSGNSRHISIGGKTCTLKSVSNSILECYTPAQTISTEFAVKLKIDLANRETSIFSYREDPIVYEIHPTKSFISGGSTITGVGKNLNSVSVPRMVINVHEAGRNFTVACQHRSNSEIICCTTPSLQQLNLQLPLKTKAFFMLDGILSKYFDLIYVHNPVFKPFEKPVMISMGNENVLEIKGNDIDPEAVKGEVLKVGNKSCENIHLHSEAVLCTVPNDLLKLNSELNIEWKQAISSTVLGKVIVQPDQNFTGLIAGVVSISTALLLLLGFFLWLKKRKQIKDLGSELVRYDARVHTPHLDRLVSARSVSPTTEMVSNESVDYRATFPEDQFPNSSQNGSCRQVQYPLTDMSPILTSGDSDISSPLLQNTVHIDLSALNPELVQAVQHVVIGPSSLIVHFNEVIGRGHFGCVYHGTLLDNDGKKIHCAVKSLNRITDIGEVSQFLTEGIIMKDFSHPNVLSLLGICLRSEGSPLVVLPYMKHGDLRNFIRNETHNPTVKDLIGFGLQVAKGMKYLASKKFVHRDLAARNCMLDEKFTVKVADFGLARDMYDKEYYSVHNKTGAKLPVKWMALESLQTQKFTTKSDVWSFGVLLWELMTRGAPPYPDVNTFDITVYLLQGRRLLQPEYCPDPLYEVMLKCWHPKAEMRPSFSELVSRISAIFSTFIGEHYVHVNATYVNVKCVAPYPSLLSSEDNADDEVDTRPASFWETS
ALK tyrosine kinase receptor, sequence (Q9UM73 whole entry): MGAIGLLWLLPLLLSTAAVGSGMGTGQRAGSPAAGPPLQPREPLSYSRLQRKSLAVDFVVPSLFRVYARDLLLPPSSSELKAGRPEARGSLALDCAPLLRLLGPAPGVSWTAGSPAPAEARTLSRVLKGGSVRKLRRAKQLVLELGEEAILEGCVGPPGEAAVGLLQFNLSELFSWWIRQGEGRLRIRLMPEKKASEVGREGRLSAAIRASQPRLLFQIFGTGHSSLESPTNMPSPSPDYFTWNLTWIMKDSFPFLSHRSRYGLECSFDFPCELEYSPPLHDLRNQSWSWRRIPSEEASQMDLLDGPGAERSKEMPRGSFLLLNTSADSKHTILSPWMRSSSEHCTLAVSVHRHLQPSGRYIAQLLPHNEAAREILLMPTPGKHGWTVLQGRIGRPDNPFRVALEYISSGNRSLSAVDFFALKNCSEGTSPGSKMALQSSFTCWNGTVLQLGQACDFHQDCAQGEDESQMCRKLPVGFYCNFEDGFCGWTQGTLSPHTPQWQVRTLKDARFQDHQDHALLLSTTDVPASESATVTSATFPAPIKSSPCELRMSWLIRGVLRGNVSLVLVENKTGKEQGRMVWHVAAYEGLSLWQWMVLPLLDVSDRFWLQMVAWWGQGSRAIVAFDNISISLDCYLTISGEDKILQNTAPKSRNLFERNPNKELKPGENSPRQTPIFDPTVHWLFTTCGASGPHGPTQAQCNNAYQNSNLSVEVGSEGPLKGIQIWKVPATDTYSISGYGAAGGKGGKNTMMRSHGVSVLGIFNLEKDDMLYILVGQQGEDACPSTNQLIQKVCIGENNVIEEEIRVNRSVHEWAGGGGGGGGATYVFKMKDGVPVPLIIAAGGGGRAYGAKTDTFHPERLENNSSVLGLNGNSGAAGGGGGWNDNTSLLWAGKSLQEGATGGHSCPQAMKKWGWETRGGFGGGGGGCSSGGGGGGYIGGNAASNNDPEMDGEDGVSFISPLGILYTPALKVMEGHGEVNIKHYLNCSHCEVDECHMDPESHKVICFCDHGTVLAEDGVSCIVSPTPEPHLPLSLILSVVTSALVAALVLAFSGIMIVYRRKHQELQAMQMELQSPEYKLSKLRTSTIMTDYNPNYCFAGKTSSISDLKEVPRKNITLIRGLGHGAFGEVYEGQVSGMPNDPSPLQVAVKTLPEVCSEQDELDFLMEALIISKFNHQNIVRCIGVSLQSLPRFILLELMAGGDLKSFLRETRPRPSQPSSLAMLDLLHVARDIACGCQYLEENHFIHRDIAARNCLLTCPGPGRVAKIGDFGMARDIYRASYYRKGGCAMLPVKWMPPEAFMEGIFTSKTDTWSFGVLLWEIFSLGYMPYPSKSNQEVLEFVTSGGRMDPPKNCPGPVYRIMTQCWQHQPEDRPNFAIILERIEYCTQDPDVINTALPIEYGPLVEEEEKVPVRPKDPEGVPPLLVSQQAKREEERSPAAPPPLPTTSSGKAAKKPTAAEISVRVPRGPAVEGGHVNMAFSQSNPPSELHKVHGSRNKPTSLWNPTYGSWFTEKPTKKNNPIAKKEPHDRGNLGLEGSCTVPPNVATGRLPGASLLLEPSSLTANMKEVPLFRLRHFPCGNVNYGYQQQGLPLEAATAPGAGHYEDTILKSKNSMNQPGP

With `COCC/C(=N\S(=O)(=O)Cc1ccc(Cl)cc1)Nc1ccc(Oc2ccnc3cc(OCCCN4CCOCC4)c(OC)cc23)c(F)c1`, the IC50 came out at 412 nM in data set [1]; 480 nM in the data set on MKN-45; 565 nM in data set [4]; 2.89 nM in [5]; 4.26 nM in [6]; 720 nM with MDA-MB-231. For the same molecule, the IC50 in [7] is > 10000 nM; in data set [10], 7.28 nM. Besides, the Activity result in data set [2] was “Non-Toxic”; with A549, “Dose-dependent effect”; in [11], “Non-Toxic”. Besides, the CL/F in data set [3] was 19.7 mL/min/kg. Besides, the selectivity ratio in data set [8] turned out to be 4.2. This molecule had a Cmax in data set [9] of 1230 ng/mL. For the same molecule, the values for the survival at 360 h in data set [12] and in data set [14] were 70% and 100%, respectively. This molecule yielded a bioavailability in data set [13] of 74%. Moreover, the half-life in data set [15] is 3.5 h. In addition, the Tmax in [16] came out at 2.5 h.

Source of the values: ChEMBL document CHEMBL4765349, “Design, synthesis and biological evaluation of novel N-sulfonylamidine-based derivatives as c-Met inhibitors via Cu-catalyzed three-component reaction” (Eur J Med Chem, 2020).
